Test results as given in ChEMBL document CHEMBL1154807, “Synthesis and antibacterial activity of novel 3-O-carbamoyl derivatives of clarithromycin and 11,12-cyclic carbonate azithromycin” (2010).
In brackets after ≈: the same amount, converted by molar mass.

Columns and labels:
Type in all cases: functional
Streptococcus pneumoniae [1] = test: Antibacterial activity against erythromycin-resistant Streptococcus pneumoniae AB11 by standard dilution assay
Summary of the method: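 Readout is minimal inhibitory concentration (MIC). The strain carries both erm- and mef-encoded erythromycin resistance. It was tested within a six-strain Gram-positive panel alongside clarithromycin and azithromycin references.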

Staphylococcus aureus = test: Antibacterial activity against erythromycin-susceptible Staphylococcus aureus ATCC 25923 by standard dilution assay
Streptococcus pneumoniae [2] = test: Antibacterial activity against erythromycin-susceptible Streptococcus pneumoniae ATCC 49619 by standard dilution assay
Summary of the method: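 MIC read-out, determined against a panel of six Gram-positive strains: three erythromycin-susceptible and three erythromycin-resistant S. pneumoniae (erm, mef, or erm plus mef). Clarithromycin and azithromycin were run alongside as reference macrolides.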

Streptococcus pneumoniae [3] = test: Antibacterial activity against erythromycin-resistant Streptococcus pneumoniae A22072 by standard dilution assay
Summary of the method: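 Readout is minimal inhibitory concentration (MIC). The strain carries mef-encoded erythromycin resistance. It was tested within a six-strain Gram-positive panel alongside clarithromycin and azithromycin references.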

Streptococcus pneumoniae [4] = test: Antibacterial activity against erythromycin-resistant Streptococcus pneumoniae B1 by standard dilution assay
Summary of the method: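 Readout is minimal inhibitory concentration (MIC). Erythromycin resistance in this strain is erm-encoded. It was tested within a six-strain Gram-positive panel alongside clarithromycin and azithromycin references.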

Streptococcus pyogenes = test: Antibacterial activity against erythromycin-susceptible Streptococcus pyogenes by standard dilution assay

Compound | MIC (Streptococcus pneumoniae [1]) [µg/mL] | MIC (Staphylococcus aureus) [µg/mL] | MIC (Streptococcus pneumoniae [2]) [µg/mL] | MIC (Streptococcus pneumoniae [3]) [µg/mL] | MIC (Streptococcus pneumoniae [4]) [µg/mL] | MIC (Streptococcus pyogenes) [µg/mL]
CC[C@H]1OC(=O)[C@H](C)[C@@H](OC(=O)NCCc2ccccc2Cl)[C@H](C)[C@@H](O[C@@H]2O[C@H](C)C[C@H](N(C)C)[C@H]2O)[C@](C)(O)C[C@@H](C)CN(C)[C@H](C)[C@H]2OC(=O)O[C@@]21C | 8 (≈ 10 µM) | 32 (≈ 40.1 µM) | 4 (≈ 5.01 µM) | 16 (≈ 20 µM) | 32 (≈ 40.1 µM) | 8 (≈ 10 µM)
CC[C@H]1OC(=O)[C@H](C)[C@@H](OC(=O)NCc2ccccc2)[C@H](C)[C@@H](O[C@@H]2O[C@H](C)C[C@H](N(C)C)[C@H]2O)[C@](C)(O)C[C@@H](C)CN(C)[C@H](C)[C@H]2OC(=O)O[C@@]21C | 64 (≈ 85.3 µM) | 64 (≈ 85.3 µM) | 16 (≈ 21.3 µM) | 128 (≈ 171 µM) | 64 (≈ 85.3 µM) | 32 (≈ 42.7 µM)
CC[C@H]1OC(=O)[C@H](C)[C@@H](OC(=O)NCCc2ccccc2)[C@H](C)[C@@H](O[C@@H]2O[C@H](C)C[C@H](N(C)C)[C@H]2O)[C@](C)(O)C[C@@H](C)CN(C)[C@H](C)[C@H]2OC(=O)O[C@@]21C | 32 (≈ 41.9 µM) | 64 (≈ 83.8 µM) | 4 (≈ 5.24 µM) | 64 (≈ 83.8 µM) | 64 (≈ 83.8 µM) | 8 (≈ 10.5 µM)
CCCCNC(=O)O[C@H]1[C@H](C)[C@@H](O[C@@H]2O[C@H](C)C[C@H](N(C)C)[C@H]2O)[C@](C)(O)C[C@@H](C)CN(C)[C@H](C)[C@H]2OC(=O)O[C@]2(C)[C@@H](CC)OC(=O)[C@@H]1C | 32 (≈ 44.7 µM) | 64 (≈ 89.4 µM) | 8 (≈ 11.2 µM) | 128 (≈ 179 µM) | 64 (≈ 89.4 µM) | 8 (≈ 11.2 µM)
CCCCCNC(=O)O[C@H]1[C@H](C)[C@@H](O[C@@H]2O[C@H](C)C[C@H](N(C)C)[C@H]2O)[C@](C)(O)C[C@@H](C)CN(C)[C@H](C)[C@H]2OC(=O)O[C@]2(C)[C@@H](CC)OC(=O)[C@@H]1C | 32 (≈ 43.8 µM) | 64 (≈ 87.7 µM) | 4 (≈ 5.48 µM) | 64 (≈ 87.7 µM) | 32 (≈ 43.8 µM) | 16 (≈ 21.9 µM)
CC[C@H]1OC(=O)[C@H](C)[C@@H](O)[C@H](C)[C@@H](O[C@@H]2O[C@H](C)C[C@H](N(C)C)[C@H]2OC(C)=O)[C@](C)(O)C[C@@H](C)CN(C)[C@H](C)[C@@H](O)[C@]1(C)O | 256 (≈ 405 µM) | 128 (≈ 202 µM) | 128 (≈ 202 µM) | 128 (≈ 202 µM) | 128 (≈ 202 µM) | 128 (≈ 202 µM)
CC[C@H]1OC(=O)[C@H](C)[C@@H](O)[C@H](C)[C@@H](O[C@@H]2O[C@H](C)C[C@H](N(C)C)[C@H]2OC(C)=O)[C@@](C)(OC)C[C@@H](C)C(=O)[C@H](C)[C@@H](O)[C@]1(C)O | 256 (≈ 405 µM) | 128 (≈ 203 µM) | 128 (≈ 203 µM) | 128 (≈ 203 µM) | 128 (≈ 203 µM) | 128 (≈ 203 µM)
CC[C@H]1OC(=O)[C@H](C)[C@@H](OC(=O)NCc2ccc(OC)cc2)[C@H](C)[C@@H](O[C@@H]2O[C@H](C)C[C@H](N(C)C)[C@H]2O)[C@](C)(O)C[C@@H](C)CN(C)[C@H](C)[C@H]2OC(=O)O[C@@]21C | 64 (≈ 82.1 µM) | 128 (≈ 164 µM) | 8 (≈ 10.3 µM) | 128 (≈ 164 µM) | 64 (≈ 82.1 µM) | 16 (≈ 20.5 µM)
CC[C@H]1OC(=O)[C@H](C)[C@@H](OC(=O)NCc2ccc(F)cc2)[C@H](C)[C@@H](O[C@@H]2O[C@H](C)C[C@H](N(C)C)[C@H]2O)[C@](C)(O)C[C@@H](C)CN(C)[C@H](C)[C@H]2OC(=O)O[C@@]21C | 64 (≈ 83.3 µM) | 64 (≈ 83.3 µM) | 4 (≈ 5.21 µM) | 32 (≈ 41.7 µM) | 64 (≈ 83.3 µM) | 16 (≈ 20.8 µM)
CC[C@H]1OC(=O)[C@H](C)[C@@H](O[C@H]2C[C@@](C)(OC)[C@@H](O)[C@H](C)O2)[C@H](C)[C@@H](O[C@@H]2O[C@H](C)C[C@H](N(C)C)[C@H]2O)[C@](C)(O)C[C@@H](C)CN(C)[C@H](C)[C@@H](O)[C@]1(C)O [AZITHROMYCIN] | 256 (≈ 342 µM) | 0.25 (≈ 0.334 µM) | 0.03 (≈ 0.0401 µM) | 4 (≈ 5.34 µM) | 128 (≈ 171 µM) | 0.12 (≈ 0.16 µM)
CC[C@H]1OC(=O)[C@H](C)[C@@H](O[C@H]2C[C@@](C)(OC)[C@@H](O)[C@H](C)O2)[C@H](C)[C@@H](O[C@@H]2O[C@H](C)C[C@H](N(C)C)[C@H]2O)[C@](C)(OC)C[C@@H](C)C(=O)[C@H](C)[C@@H](O)[C@]1(C)O [CLARITHROMYCIN] | 128 (≈ 171 µM) | 0.12 (≈ 0.16 µM) | 0.03 (≈ 0.0401 µM) | 4 (≈ 5.35 µM) | 64 (≈ 85.6 µM) | 0.12 (≈ 0.16 µM)
